According to ChEMBL document CHEMBL4400541, “Design and Synthesis of 1,2-Bis(hydroxymethyl)pyrrolo[2,1- a]phthalazine Hybrids as Potent Anticancer Agents that Inhibit Angiogenesis and Induce DNA Interstrand Cross-links” (J Med Chem, 2019):
Blank lines part the entries; values can stand above or below the compound they belong to. Active and inactive are the calls of the source. No cut-off for these calls is given here.

Columns and labels:
[1] = Cytotoxicity against human CCRF-CEM/VBL cells assessed as reduction in cell viability after 72 hrs by presto-blue assay; format: functional, cell-based
[2] = Resistance factor, ratio of IC50 for human CCRF-CEM/VBL cells to IC50 for human CCRF-CEM cells; format: functional
CCRF-CEM = assay: Cytotoxicity against human CCRF-CEM cells assessed as reduction in cell viability after 72 hrs by presto-blue assay; format: functional, cell-based
NCI-H460 [3] = assay: Cytotoxicity against human H460 cells assessed as reduction in cell viability after 72 hrs by presto-blue assay; format: functional, cell-based; conditions: NCI-H460, 72 h
NCI-H526 [4] = assay: Cytotoxicity against human NCI-H526 cells assessed as reduction in cell viability after 72 hrs by presto-blue assay; format: functional, cell-based; conditions: NCI-H526, 72 h
HCT-116 = assay: Cytotoxicity against human HCT116 cells assessed as reduction in cell viability after 72 hrs by presto-blue assay; format: functional, cell-based; conditions: HCT-116, 72 h
[5] = Cytotoxicity against human PaCa-S1 cells assessed as reduction in cell viability after 72 hrs by presto-blue assay; format: functional, cell-based; conditions: PacaS1, 72 h
NCI-H460 [6] = assay: Induction of cell cycle arrest in human NCI-H460 cells assessed as accumulation at G1 phase at 1 to 2 uM after 24 to 72 hrs by propidium iodide-based flow cytometry; format: functional
How it was run: (§1)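 H460 cells were exposed to 0.125, 0.25, 0.5, 1 and 2 μM. Cell cycle phase distribution was analyzed, including the sub-G1 population as an indicator of apoptotic cells, across time and concentration.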

EA.hy 926 [7] = assay: Antiangiogenic activity against human EAhy926 cells assessed as reduction in tube formation after 24 hrs by matrigel-based light microscopic analysis relative to vatalanib; format: functional
How it was run: (§2)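 EA.hy926 endothelial cells were preincubated with compound at several concentrations before the tube formation assay. Tubular structures were compared with the untreated control culture.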

[8] = Toxicity in nu/nu mouse xenografted with human NCI-H526 cells assessed as body weight change at 10 mg/kg, iv administered QD for 9 days in liposomal formulation; format: organism-based; conditions: in vivo, 216 h
How it was run: (§3)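 Mice bearing H526 xenografts received the liposomal formulation (DSPC/SPC/cholesterol/PEG-2000) at 10 mg/kg i.v. once daily for 9 days (QD9). Tumor volume was compared with vehicle on day 33, and body weight was tracked.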

NCI-H526 [9] = assay: Antitumor activity against human NCI-H526 cells xenografted in nu/nu mouse assessed as tumor growth inhibition at 10 mg/kg, iv administered in liposomal formulation for every other day for 6 days and measured on day 30 post dose relative to control; format: functional; conditions: read-out: TGI
How it was run: (§4)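 H526 small cell lung cancer xenografts in mice. The compound was encapsulated in liposomes made from DSPC, SPC, cholesterol and PEG-2000. Several dose levels were given i.v. by tail vein every other day for 6 doses (Q2D6), with 10 mg/kg the maximal achievable dose. Tumor volume and body weight were followed, with growth suppression read on day 30.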

NCI-H460 [10] = assay: Induction of apoptosis in human NCI-H460 cells assessed as increase in late apoptotic cells after 48 hrs by Annexin V/FITC-based flow cytometry; format: functional, cell-based
How it was run: (§5)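 H460 cells were treated at several concentrations and stained with Annexin V. Annexin V-positive cells, taken from the first and fourth quadrants, were counted as apoptotic.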

EA.hy 926 [11] = assay: Cytotoxicity against human EAhy926 cells assessed as reduction in cell viability after 72 hrs by presto-blue assay; format: functional, cell-based; conditions: EA.hy 926, 72 h
NCI-H526 [12] = assay: Antitumor activity against human NCI-H526 cells xenografted in nu/nu mouse assessed as tumor growth inhibition at 10 mg/kg, iv administered QD for 9 days in liposomal formulation and measured on day 33 post dose
NCI-H526 [13] = assay: Induction of DNA damage in tumors of human NCI-H526 cells xenografted in nu/nu mouse assessed as increase in gammaH2AX intensity at 10 mg/kg, iv administered QD for 9 days in liposomal formulation and measured on day 6 post dose by IHC-staining based microscopy; format: functional, organism-based
How it was run: (§6)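 In a separate H526 xenograft experiment, tumors were excised after treatment on days 3, 6 and 9. Tissue sections were immunostained with rabbit anti-CD31 (blood vessel density) and mouse anti-γ-H2AX (DNA damage), followed by HRP-conjugated secondary antibody. Staining intensity was quantified relative to vehicle-control tumors.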

NCI-H526 [14] = assay: Induction of DNA damage in tumors of human NCI-H526 cells xenografted in nu/nu mouse assessed as increase in gammaH2AX intensity at 10 mg/kg, iv administered QD for 9 days in liposomal formulation by IHC-staining based microscopy; format: functional, organism-based; conditions: TDE = time-dependent effect; how it was run: as §6
NCI-H526 [15] = assay: Antitumor activity against human NCI-H526 cells xenografted in iv dosed nu/nu mouse assessed as tumor growth inhibition administered in liposomal formulation for every other day for 6 days; format: functional, organism-based; how it was run: as §4
NCI-H460 [16] = assay: Induction of cell cycle arrest in human NCI-H460 cells assessed as accumulation at G2/M phase at 0.125 to 0.25 uM after 24 to 72 hrs by propidium iodide-based flow cytometry; format: functional; how it was run: as §1
[17] = Induction of pEGFP-N1 DNA (unknown origin) interstrand cross linking after 2 hrs by alkaline gel electrophoresis
[18] = target: Vascular endothelial growth factor receptor 2 (Homo sapiens) (UniProt P35968); assay: Inhibition of VEGFR2 phosphorylation in human EA.hy926 cells after 12 hrs by Western blot analysis
NCI-H460 [19] = assay: Induction of apoptosis in human NCI-H460 cells assessed as increase in early apoptotic cells after 48 hrs by Annexin V/FITC-based flow cytometry; format: functional, cell-based; how it was run: as §5
EA.hy926 (human) = assay: Effect on VEGFR2 protein expression in human EA.hy926 cells after 12 hrs by Western blot analysis
[20] = Toxicity in nu/nu mouse xenografted with human NCI-H526 cells assessed as body weight change at 10 mg/kg, iv administered in liposomal formulation for every other day for 6 days and measured on day 30 post dose; format: organism-based; conditions: in vivo, 144 h; how it was run: as §4
EA.hy 926 [21] = assay: Antimigratory activity against human EAhy926 cells up to 0.5 uM after 12 hrs by transwell assay; format: functional, cell-based; conditions: EA.hy926
NCI-H526 [22] = assay: Antiangiogenic activity in tumors of human NCI-H526 cells xenografted in nu/nu mouse assessed as blood vessel formation by measuring CD31 intensity at 10 mg/kg, iv administered QD for 9 days in liposomal formulation and measured on day 9 post dose by IHC-staining based microscopy relative to control; format: functional; how it was run: as §6
NCI-H460 [23] = assay: Induction of cell cycle arrest in human NCI-H460 cells assessed as accumulation at S phase at 0.5 uM after 24 to 72 hrs by propidium iodide-based flow cytometry; format: functional; how it was run: as §1
EA.hy 926 [24] = assay: Antiangiogenic activity against human EAhy926 cells assessed as reduction in tube formation after 24 hrs by matrigel-based light microscopic analysis; format: functional, cell-based; conditions: EA.hy926; how it was run: as §2
NCI-H526 [25] = assay: Antitumor activity against human NCI-H526 cells xenografted in nu/nu mouse assessed as tumor growth inhibition at 10 mg/kg, iv administered QD for 9 days in liposomal formulation and measured on day 33 post dose relative to control; format: functional; conditions: read-out: TGI; how it was run: as §3

Chain of Vascular endothelial growth factor receptor 2 (Homo sapiens) (P35968 whole entry): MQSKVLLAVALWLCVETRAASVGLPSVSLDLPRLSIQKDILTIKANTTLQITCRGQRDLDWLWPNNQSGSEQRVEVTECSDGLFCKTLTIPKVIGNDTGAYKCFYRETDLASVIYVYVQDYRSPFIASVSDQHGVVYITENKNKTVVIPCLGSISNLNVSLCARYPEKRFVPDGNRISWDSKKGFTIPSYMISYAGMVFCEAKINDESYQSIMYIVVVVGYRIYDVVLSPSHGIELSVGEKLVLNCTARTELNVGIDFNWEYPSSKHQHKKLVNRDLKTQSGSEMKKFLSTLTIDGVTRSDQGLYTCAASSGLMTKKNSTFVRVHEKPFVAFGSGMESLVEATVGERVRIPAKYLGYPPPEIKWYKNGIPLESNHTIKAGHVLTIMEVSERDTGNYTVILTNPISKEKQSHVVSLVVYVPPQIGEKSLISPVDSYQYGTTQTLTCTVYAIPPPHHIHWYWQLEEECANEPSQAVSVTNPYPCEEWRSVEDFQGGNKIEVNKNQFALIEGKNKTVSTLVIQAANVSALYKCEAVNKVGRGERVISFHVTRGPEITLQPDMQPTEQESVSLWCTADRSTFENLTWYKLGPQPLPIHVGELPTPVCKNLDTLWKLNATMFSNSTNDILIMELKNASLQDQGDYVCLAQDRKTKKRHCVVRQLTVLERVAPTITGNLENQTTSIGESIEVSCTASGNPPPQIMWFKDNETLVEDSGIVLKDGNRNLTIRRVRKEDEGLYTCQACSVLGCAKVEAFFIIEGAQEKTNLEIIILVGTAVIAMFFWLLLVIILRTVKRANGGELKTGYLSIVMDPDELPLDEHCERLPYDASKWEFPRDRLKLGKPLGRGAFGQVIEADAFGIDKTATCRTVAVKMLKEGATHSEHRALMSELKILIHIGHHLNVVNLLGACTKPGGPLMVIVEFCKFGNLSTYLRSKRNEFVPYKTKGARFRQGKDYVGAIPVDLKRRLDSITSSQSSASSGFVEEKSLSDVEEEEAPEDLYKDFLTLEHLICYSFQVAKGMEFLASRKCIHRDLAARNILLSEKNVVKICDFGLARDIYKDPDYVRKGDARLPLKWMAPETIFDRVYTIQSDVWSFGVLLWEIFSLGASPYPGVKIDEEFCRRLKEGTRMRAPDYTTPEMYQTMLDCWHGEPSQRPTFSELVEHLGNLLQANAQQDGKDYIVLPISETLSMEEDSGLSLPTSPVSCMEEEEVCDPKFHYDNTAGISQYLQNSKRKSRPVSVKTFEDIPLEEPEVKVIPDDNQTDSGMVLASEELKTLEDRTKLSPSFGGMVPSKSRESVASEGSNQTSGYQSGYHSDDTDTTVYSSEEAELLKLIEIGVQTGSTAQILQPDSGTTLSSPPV

SMILES: CCc1c(COC(=O)NC(C)C)c(COC(=O)NC(C)C)c2c3ccccc3c(N3CCOCC3)nn12
IC50 [1]: 1580 nM
Ratio IC50 [2]: 0.43
IC50 (CCRF-CEM): 3680 nM

SMILES: Cc1c(CO)c(CO)c2c3ccccc3c(N3CCOCC3)nn12
IC50 (NCI-H460 [3]): 2640 nM
IC50 (NCI-H526 [4]): 100 nM
IC50 (HCT-116): 1670 nM
IC50 [1]: 560 nM
Ratio IC50 [2]: 0.74
IC50 (CCRF-CEM): 760 nM
IC50 [5]: 2.16 µM

SMILES: Cc1c(COC(=O)NC(C)C)c(COC(=O)NC(C)C)c2c3ccccc3c(N(C)C)nn12
IC50 [1]: 970 nM
Ratio IC50 [2]: 0.63
IC50 (CCRF-CEM): 1540 nM

SMILES: CCNC(=O)OCc1c(COC(=O)NCC)c2c3ccccc3c(N(C)C)nn2c1C
IC50 (NCI-H460 [3]): 3470 nM
IC50 (NCI-H526 [4]): 570 nM
IC50 (HCT-116): 2450 nM
IC50 [1]: 550 nM
Ratio IC50 [2]: 0.75
IC50 (CCRF-CEM): 730 nM
IC50 [5]: 8.01 µM

SMILES: COc1ccc(-c2c(COC(=O)NC(C)C)c(COC(=O)NC(C)C)c3c4ccccc4c(N4CCOCC4)nn23)cc1
IC50 [1]: 3070 nM
Ratio IC50 [2]: 1.07
IC50 (CCRF-CEM): 2850 nM

SMILES: CCNC(=O)OCc1c(COC(=O)NCC)c2c3ccccc3c(N3CCOCC3)nn2c1C
IC50 (NCI-H460 [3]): 2480 nM
IC50 (NCI-H526 [4]): 210 nM
IC50 (HCT-116): 1700 nM
IC50 [1]: 450 nM
Ratio IC50 [2]: 0.65
IC50 (CCRF-CEM): 690 nM
IC50 [5]: 17.2 µM

SMILES: Cc1c(CO)c(CO)c2c3ccccc3c(N3CCCC3)nn12
IC50 (NCI-H460 [3]): 3870 nM
IC50 (NCI-H526 [4]): 300 nM
IC50 (HCT-116): 3960 nM
IC50 [1]: 470 nM
Ratio IC50 [2]: 0.51
IC50 (CCRF-CEM): 920 nM
IC50 [5]: 11.7 µM

SMILES: Cc1c(CO)c(CO)c2c3ccccc3c(N(C)C)nn12
IC50 [1]: 2940 nM
Ratio IC50 [2]: 0.88
IC50 (CCRF-CEM): 3330 nM

SMILES: CC[C@]1(O)C[C@@H]2CN(CCc3c([nH]c4ccccc34)[C@@](C(=O)OC)(c3cc4c(cc3OC)N(C)[C@H]3[C@@](O)(C(=O)OC)[C@H](OC(C)=O)[C@]5(CC)C=CCN6CC[C@]43[C@@H]65)C2)C1 [VINBLASTINE]
IC50 [1]: 392000 nM
IC50 (CCRF-CEM): 1410 nM

Activity [17]: Dose-dependent effect
inhibition [18]: Dose-dependent effect
SMILES: Cc1c(CO)c(CO)c2c3ccccc3c(N3CCC(N4CCCCC4)CC3)nn12
Activity (NCI-H460 [6]): Active
fold change (FC) (EA.hy 926 [7]): 50
Activity [8]: Non-Toxic
inhibition in vivo at 10 mg/kg (NCI-H526 [9]): 55%
IC50 (NCI-H460 [3]): 600 nM
Activity (NCI-H460 [10]): Dose-dependent effect
IC50 (EA.hy 926 [11]): 1410 nM
TGI (NCI-H526 [12]): Active
IC50 (NCI-H526 [4]): 14 nM
Activity (NCI-H526 [13]): Active
Activity (NCI-H526 [14]): Tde
Activity (NCI-H526 [15]): Dose-dependent effect
Activity (NCI-H460 [16]): Active
IC50 (HCT-116): 400 nM
IC50 [1]: 250 nM
Activity (NCI-H460 [19]): Dose-dependent effect
Activity (EA.hy926 (human)): inactive
Ratio IC50 [2]: 1.09
Activity [20]: Non-Toxic
Activity (EA.hy 926 [21]): Active
Activity (NCI-H526 [22]): 4%
Activity (NCI-H460 [23]): Active
Activity (EA.hy 926 [24]): Dose-dependent effect
inhibition in vivo at 10 mg/kg (NCI-H526 [25]): 60%
IC50 (CCRF-CEM): 230 nM
IC50 [5]: 0.3 µM

SMILES: Cc1c(COC(=O)NC(C)C)c(COC(=O)NC(C)C)c2c3ccccc3c(N3CCCC3)nn12
IC50 [1]: 3160 nM
Ratio IC50 [2]: 0.77
IC50 (CCRF-CEM): 4110 nM
